# Experimental data pooled from the literature.
# Protocols differ between the studies behind these lines.
# Effect on: cell growth or viability
SMILES,cell line,technique,tested at,time,endpoint,value
COc1cc(OC)c2c(=O)cc(-c3ccccc3Br)oc2c1-c1c(OC)cc(OC)c2c(=O)cc(-c3ccccc3Br)oc12,HS27,MTT,,24 h,IC50,> 200 µM
CCOC(=O)C(C(C)=O)=C1Sc2nc3ccc(S(=O)(=O)N4CCCC4)cc3nc2S1,MDA-MB-231,MTT,3.125 µM,24 h,viability,49.2%
C=CCn1c(-c2ccc(Cl)cc2)nc2ccc(C)cc21,MDA-MB-231,MTT,,,IC50,30.1 µM
COc1ccc(-c2cc(=O)c3c(OC)cc(OC)c(-c4c(OC)cc(OC)c5c(=O)cc(-c6ccc(OC)cc6)oc45)c3o2)cc1,HS27,MTT,,24 h,IC50,> 200 µM
Cc1ccc2nc(-c3ccc(N(C)C)cc3)[nH]c2c1,MDA-MB-231,MTT,,48 h,IC50,31.5 µM
COc1cc(OC)c2c(=O)cc(-c3ccccc3)oc2c1-c1c(OC)cc(OC)c2c(=O)cc(-c3ccccc3)oc12,HS27,MTT,,24 h,IC50,> 200 µM
N#CC(C(=O)Nc1cccc(C(F)(F)F)c1)=C1Sc2nc3ccc(S(=O)(=O)N4CCCC4)cc3nc2S1,MDA-MB-231,MTT,50 µM,24 h,viability,18.4%
COC(=O)CN=c1scc(-c2ccccc2)n1-c1ccccc1[N+](=O)[O-],SiHa,MTT,,,IC50,6.78 µM
Cc1ccc2nc(-c3ccc(Cl)cc3Cl)[nH]c2c1,MDA-MB-231,MTT,,48 h,IC50,27.5 µM
COc1cc2c(cc1O)CCN(Cc1cc(OC)c(OC)c(OC)c1)C2,MDA-MB-231,WST-1,,96 h,GI50,0.62 µM
O=C1CCCCC1=C1Sc2nc3ccc(S(=O)(=O)N4CCCC4)cc3nc2S1,MDA-MB-231,MTT,50 µM,24 h,viability,14.9%
COc1cc(C)c(-c2c(C)cc(OC)c3c(=O)cc(-c4ccc(N(C)C)cc4)oc23)c2oc(-c3ccc(N(C)C)cc3)cc(=O)c12,HS27,MTT,,24 h,IC50,180 µM
c1cncc(-c2nc3ccccc3[nH]2)c1,MDA-MB-231,MTT,,48 h,IC50,> 100 µM
COc1cccc2c1C(=O)c1c(O)c3c(c(O)c1C2=O)C[C@@](O)(C(=O)CO)C[C@@H]3O[C@H]1C[C@H](N)[C@H](O)[C@H](C)O1,MDA-MB-231,MTT,25 µM,24 h,viability,16.2%
CC#CC(=O)N1CC[C@@H](n2cc(-c3ccc(Oc4c(F)cccc4F)cc3)c3c(N)n[nH]c(=O)c32)C1,OCI-Ly3,ATP luminescence,,72 h,GI50,9.56 µM
CNC(=O)c1ccc(N2C(=S)N(c3ccc(C#N)c(C(F)(F)F)c3)C(=O)C2(C)C)cc1F,CWR22Rv1,MTT,,,GI50,15.1 µM
Cc1ccc2nc(-c3ccccc3O)[nH]c2c1,MDA-MB-231,MTT,,48 h,IC50,31.9 µM
COc1cc(OC)c(OC)cc1CN1CCc2cc(OS(N)(=O)=O)c(OC)cc2C1,MDA-MB-231,WST-1,,96 h,GI50,0.491 µM
Cc1ccc2nc(-c3cccnc3)[nH]c2c1,MDA-MB-231,MTT,,48 h,IC50,89 µM
COc1cc2c(cc1O)CCN(Cc1cccc(O)c1)C2,MDA-MB-231,WST-1,,96 h,GI50,> 100 µM
COc1cc(OC)c2c(=O)cc(-c3ccccc3)oc2c1,HS27,MTT,,24 h,IC50,> 200 µM
COc1cc2c(cc1OS(N)(=O)=O)CCN(Cc1cccc(OC(C)C)c1)C2,MDA-MB-231,WST-1,,96 h,GI50,4.65 µM
Cc1ccc2nc(-c3ccc(Cl)cc3)[nH]c2c1,MDA-MB-231,MTT,,48 h,IC50,27.1 µM
COc1cc(OC)c(CN2CCc3cc(O)c(OC)cc3C2)c(OC)c1,MDA-MB-231,WST-1,,96 h,GI50,> 100 µM
COc1ccc(-c2cc(=O)c3c(OC)cc(OC)cc3o2)cc1,HS27,MTT,,24 h,IC50,> 200 µM
COc1cc2c(cc1O)CCN(Cc1cccc(OC(F)(F)F)c1)C2,MDA-MB-231,WST-1,,96 h,GI50,> 100 µM
COc1ccc(-c2nc3ccccc3n2Cc2ccccc2)cc1OC,MDA-MB-231,MTT,,,IC50,27.1 µM
COc1cc(C)cc2oc(-c3ccccc3Br)cc(=O)c12,HS27,MTT,,24 h,IC50,130 µM
C[C@]12CC[C@H](O)CC1=CC[C@@H]1[C@@H]2CC[C@]2(C)C(n3cnc4ccccc43)=CC[C@@H]12,CWR22Rv1,MTT,,,GI50,3.8 µM
COc1cc2c(cc1O)CCN(Cc1ccc(OC)c(OC)c1OC)C2,MDA-MB-231,WST-1,,96 h,GI50,> 100 µM
